The source of these data is ChEMBL document CHEMBL1125338, “Synthesis, chemical, and biological properties of vinylogous hydroxamic acids: dual inhibitors of 5-lipoxygenase and IL-1 biosynthesis” (J Med Chem, 1992).

Where only a bound is given, the exact number is not on record here.

Experiment [1] deals with T1, Polyunsaturated fatty acid 5-lipoxygenase (Rattus norvegicus, UniProt P12527).
T1 sequence (P12527 whole entry): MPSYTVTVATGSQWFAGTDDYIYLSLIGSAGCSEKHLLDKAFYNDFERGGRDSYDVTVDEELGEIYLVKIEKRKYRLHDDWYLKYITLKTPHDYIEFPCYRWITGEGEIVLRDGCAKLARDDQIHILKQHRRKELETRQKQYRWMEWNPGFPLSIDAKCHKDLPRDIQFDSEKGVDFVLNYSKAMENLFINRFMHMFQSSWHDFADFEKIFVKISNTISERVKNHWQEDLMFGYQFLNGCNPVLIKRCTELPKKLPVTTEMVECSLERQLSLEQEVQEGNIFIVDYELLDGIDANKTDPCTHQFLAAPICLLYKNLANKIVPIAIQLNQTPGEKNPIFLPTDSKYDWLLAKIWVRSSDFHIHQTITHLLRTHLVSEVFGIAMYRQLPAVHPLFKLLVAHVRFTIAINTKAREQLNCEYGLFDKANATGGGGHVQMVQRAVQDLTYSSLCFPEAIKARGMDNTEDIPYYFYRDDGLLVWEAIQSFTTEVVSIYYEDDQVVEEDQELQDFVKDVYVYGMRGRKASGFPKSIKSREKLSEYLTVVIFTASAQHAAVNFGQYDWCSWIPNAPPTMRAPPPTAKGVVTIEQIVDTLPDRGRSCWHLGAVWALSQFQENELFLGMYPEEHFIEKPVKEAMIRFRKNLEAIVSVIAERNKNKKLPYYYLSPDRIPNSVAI
The experiment is described as follows: inhibitory activity against 5-lipoxygenase in rat basophilic leukemia cell line. It counts as cell-based, RBL-1.

Experiment [2] is described as follows: Inhibition of IL-1 beta biosynthesis in human monocytes. The experiment is classed as functional, cell-based. In outline:
(§1)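 Human blood monocytes were isolated by ficoll-hypaque then elutriation and plated at 2×10^6 cells/mL in RPMI 1640 + 5% FBS. Compound in DMSO was added at 10, 3, 1, 0.3 and 0.1 μM for 1 h. Cells were then stimulated with Salmonella typhimurium LPS for about 20 h. Supernatant IL-1 was measured by ELISA and viability by MTT.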

For experiment [3], the target named is T2, Polyunsaturated fatty acid 5-lipoxygenase (Rattus norvegicus) (UniProt P12527).
T2 sequence (whole entry): T1 sequence (P12527 whole entry)
Kind of experiment: Compound was evaluated for the inhibition of 5-LO (lipoxygenase). The experiment is classed as functional. The procedure, abridged:
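Enzyme source was a 1000g supernatant of homogenized RBL-1 cells, dosed to give 3300–3800 dpm net 5-HETE (9–20 μg cell protein/assay). Compound in 5% DMSO/0.2 M Tris pH 8.5 was preincubated with enzyme for 5 min at 37 °C in pH 7.0 phosphate buffer (EDTA, gelatin, glutathione, CaCl2, indomethacin). Then 0.042 mM [14C]arachidonic acid (final) was added, 2 min. Duplicates; IC50 by linear regression over three concentrations.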

Experiment [4] relates to Crotalus adamanteus. The experiment is described as follows: Compound was evaluated for the inhibition of PLA2. It counts as functional.
Experiment [5] has as its target Cyclooxygenase (Bos taurus) (UniProt O62664+O62698).
Experiment [6] concerns the target Interleukin-1 beta (Homo sapiens) (UniProt P01584). Kind of experiment: Compound was evaluated for the inhibition of IL-1 beta release by human monocytes.
The species entered for experiment [7] is Homo sapiens. Kind of experiment: Compound was evaluated for the inhibition of,IL-1beta biosynthesis. It counts as functional. In outline:
as §1

Experiment [8] has as its system Crotalus adamanteus. The experiment is described as follows: Compound was evaluated for the inhibition of,PLA2. The experiment is classed as functional.
Experiment [9] addresses T2, Polyunsaturated fatty acid 5-lipoxygenase (Rattus norvegicus).
Experiment [10] has as its system Crotalus adamanteus. Kind of experiment: Compound was evaluated for the inhibition of, PLA2. It counts as functional.
The species named for experiment [11] is Homo sapiens. Kind of experiment: Compound was evaluated for the inhibition of, IL1-beta biosynthesis. It counts as functional. In outline:
as §1

Experiment [12] deals with T2, Polyunsaturated fatty acid 5-lipoxygenase (Rattus norvegicus). The source holds these as a separate data set.

Sequence of Interleukin-1 beta (Homo sapiens) (P01584 whole entry, looked up): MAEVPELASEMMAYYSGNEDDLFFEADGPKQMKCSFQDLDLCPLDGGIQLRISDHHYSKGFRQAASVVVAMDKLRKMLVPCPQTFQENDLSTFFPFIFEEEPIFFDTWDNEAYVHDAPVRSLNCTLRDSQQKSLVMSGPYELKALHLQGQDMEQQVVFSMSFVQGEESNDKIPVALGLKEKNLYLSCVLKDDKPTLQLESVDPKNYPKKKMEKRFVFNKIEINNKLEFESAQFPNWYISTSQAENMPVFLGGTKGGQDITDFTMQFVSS

Turning to `CN(O)/C=C\C(=O)c1ccc(F)cc1`, the figures for the 50% inhibitory concentration (IC50) in experiment [1] and in experiment [2] were 5 µM and 5.5 µM, respectively.
Take `CN(O)/C=C\C(=O)c1cc(C(F)(F)F)cc(C(F)(F)F)c1`: in [1], the IC50 was found to be 0.91 µM.
`COc1ccccc1C(=O)/C=C\N(Cc1ccccc1)OC`: in experiment [1], the IC50 is > 25 µM.
On the same count and under the same terms, then `CCCCCCCCCCN(O)/C=C\C(=O)c1ccc(F)cc1`, with 13 µM.
On to `O=C(/C=C\N(O)Cc1ccc(Oc2ccccc2)cc1)C1CC1`, for which the IC50 was 1.4 µM in [1] and > 10 µM in [2].
In the case of `O=C(/C=C\N(O)Cc1ccccc1)c1ccc(Cl)cc1`, the ID50 in [3] is 1.5 µM; in the experiment on Crotalus adamanteus [4], > 1000 µM; in [5], > 750 µM; in experiment [6] it was 2.1 µM. The IC50 worked out at 1.5 µM in experiment [1] and 2.1 µM in experiment [2].
Consider `COC(=O)/C=C\N(O)Cc1ccc(OCc2ccccc2)cc1`, for which the IC50 in [1] is 4.8 µM. In other words, the single-digit micromolar range.
`CC(c1cc2ccccc2s1)N(O)C(N)=O` (stereo unspecified) [ZILEUTON]: the ID50 is >30 µM in the experiment filed under Homo sapiens [7], > 1000 µM with Crotalus adamanteus [8] and > 750 µM in experiment [5].
For the molecule `CC(=O)ON(/C=C\C(=O)c1ccc(F)cc1)Cc1ccccc1`, the IC50 in [1] was > 25 µM; in [2], > 10 µM.
Take `CN(O)/C=C(\C(=O)c1ccccc1)c1ccccc1`: in experiment [1], the half-maximal inhibitory concentration (IC50) is > 25 µM.
For the molecule `CC(=O)ON(C)/C=C\C(=O)c1ccc(-c2ccccc2)cc1`, the IC50 in [1] was > 25 µM.
The same measure, in the same setting: then `CC(=O)ON(C)/C=C\C(=O)c1ccc([N+](=O)[O-])cc1`, with > 25 µM.
The same measure, in the same setting: then `CC(C)(C)/C(O)=C/C=N/OCc1ccccc1`, with > 25 µM; and `C/C(=C/C(=O)c1ccc(F)cc1)N(O)Cc1ccccc1`, with 0.25 µM.
Still for that read-out and setting: then `C/C(=C/N(C)O)C(=O)c1ccc(OCc2ccccc2)cc1`, with 8.9 µM.
Turning to `O=C(/C=C\N(O)Cc1ccc(-c2ccccc2)cc1)c1ccco1`, the IC50 in experiment [1] was 3.1 µM. This IC50 lies about 2.9-fold lower than the previous one.
On the same count and under the same terms, the result for `COc1ccc(C(=O)/C(=C\N(C)O)c2ccc(OC)cc2)cc1` reads > 25 µM.
`O=C(/C=C\N(O)Cc1ccccc1)c1ccc2ccccc2c1` displayed an IC50 in experiment [2] of 5.4 µM.
In turn, `O=C(/C=C\N(O)Cc1ccc(OCc2ccccc2)cc1)C1CC1` yielded an IC50 in experiment [1] of 2.6 µM.
Take `O=C(/C=C\N(O)CCc1ccccc1)c1ccc(F)cc1`: the IC50 is 0.12 µM in experiment [1] and > 10 µM in experiment [2].
The matching figures for `CC(=O)ON(/C=C\C(=O)c1ccc([N+](=O)[O-])cc1)Cc1ccccc1`: > 25 µM and > 10 µM.
For the molecule `O=C(/C=C\N(O)Cc1ccccc1)c1ccc(F)cc1`, in experiment [2], the IC50 worked out at 2.8 µM. Also, the ID50 in the experiment with Crotalus adamanteus [4] is > 1000 µM; in experiment [5] it was > 750 µM; in experiment [6], 2.8 µM.
Molecule `O=C(/C=C\N(O)c1ccccc1)c1ccc2ccccc2c1` displayed an IC50 in [1] of 0.81 µM.
For the molecule `CN(O)/C=C\C(=O)c1ccc2ccccc2c1`, the figures for the IC50 in [1] and in [2] were 1.8 µM and > 10 µM, respectively.
The matching figures for `CC(C)(C)C(=O)/C=C\N(O)Cc1ccccc1`: 5 µM and > 10 µM.
Take `O=C(/C=C\N(O)Cc1ccccc1)c1ccc([N+](=O)[O-])cc1`: the IC50 was 2.5 µM in experiment [1] and 1.7 µM in experiment [2].
The matching figures for `O=C(/C=C\N(O)C1CCCCC1)c1ccc(F)cc1`: 0.27 µM and > 10 µM.
The matching figures for `CC(=O)ON(/C=C\C(=O)c1ccc(-c2ccccc2)cc1)Cc1ccccc1`: > 25 µM and > 10 µM.
The molecule `O=C(/C=C\N(O)Cc1ccc(-c2ccccc2)cc1)c1ccsc1` came in with an IC50 in experiment [1] of 3 µM.
On the same count and under the same terms, the result for `O=C(/C=C\N(O)Cc1ccc(-c2ccccc2)cc1)c1cccs1` reads > 25 µM; that for `O=C(/C=C\NOCc1ccccc1)c1ccc(F)cc1`, > 25 µM.
`O=C(/C=C\N(O)Cc1ccccc1)c1ccncc1`: the concentration for half-maximal inhibition (IC50) in experiment [1] was 2 µM; in [2] it was 8.9 µM.
As to `CC(=O)ON(C)/C=C\C(=O)c1ccc(Cl)cc1`, the IC50 in experiment [1] was > 25 µM.
The same measure, in the same setting: then `CN(O)/C=C\C(=O)c1ccc(OCc2ccccc2)cc1` [listing 1 of 2 here], with 1.9 µM.
Regarding `O=C(/C=C\N(O)Cc1ccc(-c2ccccc2)cc1)c1ccc(F)cc1`, the IC50 turned out to be 3 µM in experiment [1] and 5.2 µM in experiment [2].
As for `COc1ccccc1/C(O)=C/C=N/OCc1ccccc1`, the IC50 in experiment [1] is > 25 µM.
Still for that read-out and setting: then `CSc1ccc(C(=O)/C(=C\N(C)O)c2ccc(F)cc2)cc1`, with > 25 µM.
For the molecule `COc1ccc2c(c1)c(CC(=O)O)c(C)n2C(=O)c1ccc(Cl)cc1`, the results for the ID50 (in the experiment with Crotalus adamanteus [4]; in [9]; in [6]) were > 1000 µM, > 25 µM and > 30 µM, respectively.
Consider `CC(=O)N(/C=C\C(=O)C(C)(C)C)OCc1ccccc1`, for which, in [1], the IC50 was > 25 µM.
`CC(=O)ON(/C=C\C(=O)c1ccc(Cl)cc1)Cc1ccccc1`: the IC50 in [1] is > 25 µM; in [2], > 10 µM.
The matching figures for `CN(O)/C=C\C(=O)c1ccc(OCc2ccccc2)cc1` [listing 2 of 2 here]: 1.1 µM and > 10 µM.
The matching figures for `CN(O)/C=C\C(=O)c1ccc(Cl)cc1`: 0.55 µM and > 10 µM.
On to `CC(=O)ON(C)/C=C\C(=O)c1ccc(OCc2ccccc2)cc1`, for which the IC50 in [1] is > 25 µM.
With `CN(O)/C=C\C(=O)c1ccc([N+](=O)[O-])cc1`, the IC50 in [1] was 1.5 µM; in experiment [2], > 10 µM.
The matching figures for `O=C(/C=C\N(O)C1CCCCC1)c1ccc2ccccc2c1`: 2.6 µM and > 10 µM.
The matching figures for `O=C(/C=C\N(O)Cc1ccc2ccccc2c1)c1ccc(F)cc1`: 0.4 µM and 7.7 µM.
Consider `CON(/C=C\C(=O)c1ccc(F)cc1)Cc1ccccc1`, for which the IC50 was > 25 µM in [1] and > 10 µM in experiment [2].
As to `CC(=O)ON(/C=C\C(=O)C(C)(C)C)Cc1ccccc1`, in [1], the IC50 is > 25 µM.
Same read-out and setting: the result for `CN(O)/C=C\C(=O)c1ccc(OCc2ccccn2)cc1` reads 10 µM.
As for `O=C(/C=C\N(O)Cc1ccccc1)c1ccc(Cl)c(Cl)c1`, the IC50 in [1] came out at 0.61 µM; in [2], 3.6 µM.
The matching figures for `O=C(/C=C\N(O)c1ccccc1)c1ccc(F)cc1`: 0.2 µM and > 10 µM.
The matching figures for `O=C(/C=C\N(O)Cc1ccccc1)c1c(Cl)cccc1Cl`: 1.7 µM and > 10 µM.
As to `CN(O)/C=C\C(=O)c1ccc(-c2ccccc2)cc1`, in experiment [2], the IC50 is > 10 µM.
As to `CN(O)/C=C\C(=O)Sc1ccc2ccccc2c1`, the IC50 in experiment [1] was 0.24 µM; in experiment [2], > 10 µM.
The matching figures for `O=C(/C=C\N(O)Cc1ccccc1)c1ccc(-c2ccccc2)cc1`: 0.25 µM and 3.6 µM.
`O=C(/C=C\N(O)Cc1ccc(-c2ccccc2)cc1)C1CC1`: the IC50 is 1.2 µM in experiment [1] and > 10 µM in [2].
`CCc1c(N(O)/C=C\C(=O)c2ccc3ccccc3c2)ccc2ccccc12` registered a half-maximal inhibitory concentration (IC50) in [1] of 0.75 µM. This lies in the sub-micromolar range.
For `O=C1CCN(c2ccccc2)N1` [PHENIDONE], the ID50 with Crotalus adamanteus [10] is > 1000 µM; in the experiment listed under Homo sapiens [11], >30 µM; in experiment [12] it was 0.48 µM; in [5] it was 6.9 µM.
Consider `O=C(/C=C\NOCc1ccccc1)c1ccc(-c2ccccc2)cc1`, for which the IC50 in experiment [1] was > 25 µM.
`O=C(/C=C\N(O)Cc1ccc2ccccc2c1)C1CC1`: the IC50 in experiment [1] was 1.5 µM; in experiment [2], 9.9 µM.

One may read the IC50 as the concentration that inhibits the measured activity by half.
